Laboratory results: ChEMBL document CHEMBL3877303 (J Med Chem, 2017)
Active and inactive are the calls of the source. The rule behind the calls is not given here.

Legend:
[1] = biological target: T1, Mast/stem cell growth factor receptor Kit (Homo sapiens, UniProt P10721); assay: Inhibition of recombinant C-terminal polyhistidine-tagged human c-KIT expressed in mammalian expression system assessed as residual activity at 1 uM using Tyr 06 peptide as substrate measured after 1hr by FRET based Z'Lyte assay relative to control
BaF3 = assay: Inhibition of BCR/ABL p210 fusion protein M356T mutant (unknown origin) expressed in BAF3 cells assessed as growth inhibition measured after 72 hrs by CellTiter-Glo or CCK8 assay; assay type: cell-based; conditions: Homo sapiens
Method in brief: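 BaF3 lines were made by retroviral transduction with kinase-fusion MSCV vectors packaged in HEK293T cells. Cells were selected with puromycin for 48 h, then selected again without IL-3 so growth depends on the introduced kinase. […] They were seeded at 1 to 2.5×10^4 cells/mL with compound dilutions and incubated 72 h. Viability was read by CellTiter-Glo luminescence or CCK-8 absorbance (450/655 nm), normalized to DMSO control; GI50 was curve-fitted from triplicate tests.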

[2] = biological target: T2, BCR/ABL p210 fusion protein (Homo sapiens, UniProt A1Z199); assay: Inhibition of BCR/ABL p210 fusion protein autophosphorylation at Y245 in human KU812 cells at 0.01 to 3 uM measured after 2 hrs by immunoblotting; assay type: cell-based
Method in brief: (§1)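 After an ice-cold PBS wash, cells were lysed in RIPA buffer (50 mM Tris pH 8.0) with protease and phosphatase inhibitors, and protein was quantified by BCA. Lysates were run on SDS-PAGE, transferred to PVDF and blocked in 5% milk/TBST. Phospho- and total proteins were probed by immunoblot with ECL detection; β-actin served as loading control.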

[3] = biological target: T2, BCR/ABL p210 fusion protein; assay: Inhibition of BCR/ABL p210 fusion protein mediated signaling pathways assessed as reduction in ERK phosphorylation at T202/Y204 in human MEG01 cells at 0.01 to 3 uM measured after 2 hrs by immunoblotting; assay type: cell-based; conditions: MEG-01; method in brief: as §1
[4] = biological target: T1, Mast/stem cell growth factor receptor Kit; assay: Inhibition of c-KIT mediated signaling pathways assessed as reduction in S6 phosphorylation at S235/236 in human GIST882 cells at 0.03 to 10 uM measured after 2 hrs by immunoblotting; assay type: cell-based; method in brief: as §1
[5] = Cell cycle arrest in human K562 cells assessed as accumulation at G0/G1 phase at 0.3 uM after 24 hrs by propidium iodide/RNase staining based flow cytometry; assay type: functional
Method in brief: (§2)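 Cells were exposed to serially diluted compound, then fixed in cold 70% ethanol overnight at -20 °C. They were stained with PI/RNase buffer for DNA-content cell-cycle analysis.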

[6] = Cell cycle arrest in human GIST882 cells assessed as accumulation at G0/G1 phase at 0.3 uM after 48 hrs by propidium iodide/RNase staining based flow cytometry; assay type: functional; method in brief: as §2
[7] = Cmax in Sprague-Dawley rat at 1 mg/kg, iv; assay type: ADME, organism-based; parameters: dose 1 mg/kg, route intravenous; conditions: in vivo
Method in brief: (§3)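 Male Sprague-Dawley rats aged six to eight weeks were fasted overnight and then dosed iv or orally. Blood (~0.2 mL) was drawn from the jugular vein into heparin and kept on ice. Sampling was at 1 min to 8 h for iv and 5 min to 24 h for oral. Plasma was separated by centrifugation at 2-8 °C and stored at -80 °C until analysis.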

[8] = Tmax in Sprague-Dawley rat at 1 mg/kg, iv; assay type: ADME, organism-based; conditions: in vivo
Method in brief: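 Male Sprague-Dawley rats, 6-8 weeks old, fasted overnight, dosed iv or po. Jugular vein blood (~0.2 mL, heparin) sampled at 1 min to 8 h (iv) or 5 min to 24 h (po). Plasma separated by centrifugation at 2-8 °C and stored at -80 °C before analysis.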

[9] = AUC (0 to t) in Sprague-Dawley rat at 10 mg/kg, po; assay type: ADME, organism-based; conditions: in vivo; method in brief: as §3
[10] = biological target: Platelet-derived growth factor receptor beta (Homo sapiens, UniProt P09619); assay: Inhibition of recombinant His-tagged human PDGFR-beta cytoplasmic domain (558 to 1106 residues) expressed in baculovirus expression system assessed as residual activity at 1 uM by KINOMEscan binding assay relative to control
Sequence of Platelet-derived growth factor receptor beta (P09619 whole entry, the tested form may be a part): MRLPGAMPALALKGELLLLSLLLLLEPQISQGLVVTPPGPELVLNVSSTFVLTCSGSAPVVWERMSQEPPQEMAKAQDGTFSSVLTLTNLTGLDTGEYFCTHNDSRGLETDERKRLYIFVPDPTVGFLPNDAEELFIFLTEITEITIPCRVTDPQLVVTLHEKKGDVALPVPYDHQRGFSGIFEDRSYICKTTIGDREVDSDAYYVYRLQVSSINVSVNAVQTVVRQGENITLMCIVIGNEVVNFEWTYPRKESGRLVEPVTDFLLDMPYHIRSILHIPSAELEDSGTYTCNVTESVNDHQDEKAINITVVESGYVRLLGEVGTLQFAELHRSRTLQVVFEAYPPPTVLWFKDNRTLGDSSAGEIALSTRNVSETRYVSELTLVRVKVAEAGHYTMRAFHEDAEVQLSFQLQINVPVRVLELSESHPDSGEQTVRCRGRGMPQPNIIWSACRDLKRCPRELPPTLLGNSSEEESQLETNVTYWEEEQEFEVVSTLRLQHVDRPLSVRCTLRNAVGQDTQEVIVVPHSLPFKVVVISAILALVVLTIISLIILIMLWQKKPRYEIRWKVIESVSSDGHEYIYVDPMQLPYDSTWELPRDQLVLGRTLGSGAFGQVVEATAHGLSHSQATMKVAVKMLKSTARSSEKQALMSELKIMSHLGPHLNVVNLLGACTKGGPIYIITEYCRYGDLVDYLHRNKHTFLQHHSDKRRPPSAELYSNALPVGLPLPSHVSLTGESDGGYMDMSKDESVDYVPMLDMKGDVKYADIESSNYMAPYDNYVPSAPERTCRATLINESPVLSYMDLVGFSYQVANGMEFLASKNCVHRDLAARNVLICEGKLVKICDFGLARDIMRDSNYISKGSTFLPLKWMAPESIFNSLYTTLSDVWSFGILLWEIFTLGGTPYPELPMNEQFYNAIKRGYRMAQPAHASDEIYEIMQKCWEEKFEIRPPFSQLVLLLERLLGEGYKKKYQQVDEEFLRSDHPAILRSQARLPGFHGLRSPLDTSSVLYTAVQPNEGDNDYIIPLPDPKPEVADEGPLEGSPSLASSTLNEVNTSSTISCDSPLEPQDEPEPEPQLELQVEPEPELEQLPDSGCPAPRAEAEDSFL

T2 sequence (A1Z199 1-97): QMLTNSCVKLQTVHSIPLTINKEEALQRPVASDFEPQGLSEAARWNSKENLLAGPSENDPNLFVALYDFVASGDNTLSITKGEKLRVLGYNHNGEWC
T1 sequence (P10721 whole entry, the tested form may be a part): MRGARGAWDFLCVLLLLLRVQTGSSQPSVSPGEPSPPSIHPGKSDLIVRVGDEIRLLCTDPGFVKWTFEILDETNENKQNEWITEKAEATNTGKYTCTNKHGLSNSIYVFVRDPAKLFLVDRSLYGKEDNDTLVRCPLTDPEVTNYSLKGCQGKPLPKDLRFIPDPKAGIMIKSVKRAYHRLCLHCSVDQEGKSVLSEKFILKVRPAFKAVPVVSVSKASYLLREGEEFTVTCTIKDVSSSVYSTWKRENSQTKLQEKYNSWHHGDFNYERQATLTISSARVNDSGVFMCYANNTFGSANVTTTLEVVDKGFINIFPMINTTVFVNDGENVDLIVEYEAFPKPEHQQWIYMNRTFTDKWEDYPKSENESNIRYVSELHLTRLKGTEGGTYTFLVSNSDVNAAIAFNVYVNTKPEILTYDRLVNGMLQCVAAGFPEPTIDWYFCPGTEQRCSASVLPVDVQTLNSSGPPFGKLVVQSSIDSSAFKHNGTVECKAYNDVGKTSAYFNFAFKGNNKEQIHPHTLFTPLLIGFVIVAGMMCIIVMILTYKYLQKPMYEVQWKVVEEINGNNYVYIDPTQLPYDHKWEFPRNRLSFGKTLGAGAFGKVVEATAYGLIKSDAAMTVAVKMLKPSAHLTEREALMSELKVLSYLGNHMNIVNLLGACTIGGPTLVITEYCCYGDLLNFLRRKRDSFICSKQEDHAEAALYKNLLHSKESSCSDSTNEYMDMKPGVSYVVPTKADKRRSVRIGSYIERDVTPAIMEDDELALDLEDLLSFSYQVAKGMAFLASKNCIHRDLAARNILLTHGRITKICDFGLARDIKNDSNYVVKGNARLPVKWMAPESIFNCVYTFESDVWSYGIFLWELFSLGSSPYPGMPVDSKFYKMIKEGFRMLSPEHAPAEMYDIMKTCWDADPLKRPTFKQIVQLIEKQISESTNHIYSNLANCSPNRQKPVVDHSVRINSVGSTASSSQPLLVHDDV

Activity [1]: 0.8% | GI50 (BaF3): 270 nM | inhibition [2]: Active | inhibition [3]: Active | inhibition [4]: Active | Cmax [7]: 825 ng/mL | Tmax [8]: 1.02 min | AUC(0-t) [9]: 2420 ng·h/mL | Activity [10]: 0.3%
SMILES: Cc1ccc(C(=O)N2CCC(Oc3cc(NC(=O)c4ccc(CN5CCN(C)CC5)c(C(F)(F)F)c4)ccc3C)CC2)cn1
Activity [5]: Active | Activity [6]: Active
